Experimental data as given in ChEMBL document CHEMBL1122071, “Avermectin acyl derivatives with anthelmintic activity” (1982).

What was measured:
Format in all cases: functional
[1] = system: Trichostrongylus colubriformis; test: Minimal dose necessary to eliminate > 83% of Trichostrongylus colubriformis infection in gerbils
Cooperia oncophora [2] = test: Anthelmintic efficacy against adult Cooperia oncopphora (C.o) in sheep at dose of 0.25 mg/kg administered orally; conditions: route oral
Method in brief: (§1)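 Lambs experimentally infected with mixed gastrointestinal nematodes (H. contortus, O. circumcincta, T. axei, T. colubriformis, C. oncophora, Oe. columbianum) were dosed orally, 1–3 sheep per dose. An untreated infected group of 6 was included, with worm burdens given as the geometric mean number of worms per lamb. Efficacy was scored against adult and, where listed, EL4 stages.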

Haemonchus contortus [3] = test: Anthelmintic efficacy against adult Haemonchus contortus (H.c) in sheep at dose of 0.25 mg/kg administered orally; conditions: route oral; method in brief: as §1
[4] = system: Oesophagostomum columbianum; test: Anthelmintic efficacy against Oseophagostomum columbianum (Oe. c) in sheep at dose of 0.25 mg/kg administered orally; conditions: route oral; method in brief: as §1
[5] = system: Teladorsagia circumcincta; test: Anthelmintic efficacy against adult Ostertagia circumcincta (O. c) in sheep at dose of 0.25 mg/kg administered orally; conditions: route oral; method in brief: as §1
Trichostrongylus axei [6] = test: Anthelmintic efficacy against Trichostrongylus axei (T.a) in sheep at dose of 0.25 mg/kg administered orally; conditions: route oral; method in brief: as §1
[7] = system: Trichostrongylus colubriformis; test: Anthelmintic efficacy against Trichostrongylus colubriformis (T.c) in sheep at dose of 0.25 mg/kg administered orally; conditions: route oral; method in brief: as §1
Cooperia oncophora [8] = test: Anthelmintic efficacy against adult Cooperia oncopphora (C.o) in sheep at dose of 0.25 mg/kg administered orally; 60-89%; method in brief: as §1
Haemonchus contortus [9] = test: Anthelmintic efficacy against adult Haemonchus contortus (H.c) in sheep at dose of 0.25 mg/kg administered orally; 20-59%; method in brief: as §1
[10] = system: Oesophagostomum columbianum; test: Anthelmintic efficacy against Oseophagostomum columbianum (Oe. c) in sheep at dose of 0.25 mg/kg administered orally; 20-59%; method in brief: as §1
[11] = system: Teladorsagia circumcincta; test: Anthelmintic efficacy against adult Ostertagia circumcincta (O. c) in sheep at dose of 0.25 mg/kg administered orally; 0-19%; method in brief: as §1
Trichostrongylus axei [12] = test: Anthelmintic efficacy against Trichostrongylus axei (T.a) in sheep at dose of 0.25 mg/kg administered orally; 0-19%; method in brief: as §1
[13] = system: Trichostrongylus colubriformis; test: Anthelmintic efficacy against Trichostrongylus colubriformis (T.c) in sheep at dose of 0.25 mg/kg administered orally; 0-19%; method in brief: as §1

CC[C@H](C)[C@H]1O[C@]2(C=C[C@@H]1C)C[C@@H]1C[C@@H](C/C=C(\C)[C@@H](O[C@H]3C[C@@H](OC)[C@@H](O[C@H]4C[C@@H](OC)[C@@H](O)[C@H](C)O4)[C@H](C)O3)[C@@H](C)/C=C/C=C3\CO[C@@H]4[C@H](OC(C)=O)C(C)=C[C@@H](C(=O)O1)[C@]34O)O2
Dose [1]: 0.125 mg/kg

CC[C@H](C)[C@H]1O[C@]2(C=C[C@@H]1C)C[C@@H]1C[C@@H](C/C=C(\C)[C@@H](O[C@H]3C[C@@H](OC)[C@@H](O[C@H]4C[C@@H](OC)[C@@H](O)[C@H](C)O4)[C@H](C)O3)[C@@H](C)/C=C/C=C3\CO[C@@H]4[C@H](O[Si](C)(C)C(C)(C)C)C(C)=C[C@@H](C(=O)O1)[C@]34O)O2
Dose [1]: >2.5 mg/kg

CC[C@H](C)[C@H]1O[C@]2(CC(O)[C@@H]1C)C[C@@H]1C[C@@H](C/C=C(\C)[C@@H](OC3CC(OC)C(OC4CC(OC)C(OC(C)=O)C(C)O4)C(C)O3)[C@@H](C)/C=C/C=C3\CO[C@@H]4[C@H](OC)C(C)=C[C@@H](C(=O)O1)[C@]34O)O2 (some centres undefined)
Efficacy (Cooperia oncophora [2]): >90% | Efficacy (Haemonchus contortus [3]): >90% | Efficacy [4]: >90% | Efficacy [5]: >90% | Efficacy (Trichostrongylus axei [6]): >90% | Dose [1]: 0.06 mg/kg | Efficacy [7]: >90%

CCC(C)[C@H]1O[C@]2(CC(OC(C)=O)[C@@H]1C)C[C@@H]1C[C@@H](C/C=C(\C)[C@@H](OC3CC(OC)C(OC4CC(OC)C(OC(C)=O)C(C)O4)C(C)O3)[C@@H](C)/C=C/C=C3\COc4cc(C)cc(c43)C(=O)O1)O2 (some centres undefined)
Dose [1]: >2.5 mg/kg

CC[C@H](C)[C@H]1O[C@]2(CC(OC(C)=O)[C@@H]1C)C[C@@H]1C[C@@H](C/C=C(\C)[C@@H](OC3CC(OC)C(OC4CC(OC)C(O)C(C)O4)C(C)O3)[C@@H](C)/C=C/C=C3\CO[C@@H]4[C@H](OC)C(C)=C[C@@H](C(=O)O1)[C@]34O)O2 (some centres undefined)
Efficacy (Cooperia oncophora [8]): 60% | Efficacy (Haemonchus contortus [9]): 20% | Efficacy [10]: 20% | Efficacy [11]: 0% | Efficacy (Trichostrongylus axei [12]): 0% | Dose [1]: 0.25 mg/kg | Efficacy [13]: 0%

CC[C@H](C)[C@H]1O[C@]2(CC(OC(C)=O)[C@@H]1C)C[C@@H]1C[C@@H](C/C=C(\C)[C@@H](OC3CC(OC)C(OC4CC(OC)C(OC(C)=O)C(C)O4)C(C)O3)[C@@H](C)/C=C/C=C3\CO[C@@H]4[C@H](OC(C)=O)C(C)=C[C@@H](C(=O)O1)[C@]34O)O2 (some centres undefined)
Dose [1]: 0.5 mg/kg

CC[C@H](C)[C@H]1O[C@]2(CC(O)[C@@H]1C)C[C@@H]1C[C@@H](C/C=C(\C)[C@@H](OC3CC(OC)C(OC4CC(OC)C(O)C(C)O4)C(C)O3)[C@@H](C)/C=C/C=C3\CO[C@@H]4[C@H](O)C(C)=C[C@@H](C(=O)O1)[C@]34O)O2 (some centres undefined) [AVERMECTIN B2A]
Dose [1]: 0.0125 mg/kg
